Experimental data as given in ChEMBL document CHEMBL1143660, “Structure-activity relationship studies of a series of novel delta-lactam-based histone deacetylase inhibitors” (J Med Chem, 2007).
Activity calls are given as the source filed them. No cut-off for these calls is given here.

Legend:
Histone deacetylase = assay: Inhibition of HDAC in HeLa cells by fluorescent activity assay; assay type: cell-based, Homo sapiens
RAW264.7 [1] = assay: Inhibition of LPS-stimulated TNFalpha production in RAW264.7 cells after 24 hrs by ELISA; assay type: functional, cell-based; details: Mus musculus, RAW264.7, 24 h
RAW264.7 [2] = assay: Inhibition of LPS-stimulated NO production in RAW264.7 cells after 24 hrs […]; assay type: functional, cell-based; details: Mus musculus, RAW264.7, 24 h
Procedure, shortened: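 RAW264.7 murine macrophages stimulated with LPS and treated with inhibitor at 0.1 to 10 µM; suppression of NO production measured and IC50 calculated; values are means of at least three experiments.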

HCT-15 = assay: Growth inhibition of HCT15 cells by SRB assay; assay type: functional, Homo sapiens
MDA-MB-231 [3] = assay: Growth inhibition of human MDA-MB-231 cells by SRB assay; assay type: functional
PC-3 = assay: Growth inhibition of PC3 cells by SRB assay; assay type: functional; details: Homo sapiens
ACHN = assay: Growth inhibition of ACHN cells by SRB assay; assay type: functional; details: Homo sapiens
NCI-H23 = assay: Growth inhibition of NCI-H23 cells by SRB assay; assay type: functional; details: Homo sapiens
MDA-MB-231 [4] = assay: Inhibition of tumor growth in MDA-MB-231 cells xenografted BALA/c nude mouse at 30 mg/kg, ip; assay type: functional, Homo sapiens; details: MDA-MB-231, ip, route intraperitoneal
LOX IMVI = assay: Growth inhibition of LOX-IMVI cells by SRB assay; assay type: functional; details: Homo sapiens

Structure (SMILES)	IC50 (Histone deacetylase) [µM]	IC50 (RAW264.7 [1]) [µM]	IC50 (RAW264.7 [2]) [µM]	GI50 (MDA-MB-231 [3]; Homo sapiens, MDA-MB-231) [µM]	other results
O=C(CC1=CCCN(CCCc2ccccc2)C1=O)NO	> 10	> 10	> 10		
O=C(CCCCCCC(=O)Nc1ccccc1)NO [VORINOSTAT]					GI50 (HCT-15): 0.82 µM; GI50 (MDA-MB-231 [3]): 0.66 µM
O=C(CCC1=CCCN(CCCCc2ccccc2)C1=O)NO	0.13	1.3	1.8	1.5	GI50 (HCT-15; Homo sapiens, HCT-15): 5.37 µM; GI50 (PC-3): 1.32 µM; GI50 (ACHN): 2.5 µM; GI50 (NCI-H23): 5.14 µM; inhibition in vivo at 30 mg/kg (MDA-MB-231 [4]): 51%
O=C(CCCC1=CCCN(CCCc2ccccc2)C1=O)NO	3.21	> 10	6.57		
C=CCN1CCC=C(CCC(=O)NO)C1=O		11	> 10		IC50 (Histone deacetylase; read-out: IC50): 4.27 µM
O=C(CCC1=CCCN(Cc2ccccc2)C1=O)NO		3.31	3.09	4.26	IC50 (Histone deacetylase; read-out: IC50): 0.67 µM; Activity (HCT-15; Homo sapiens): inactive
O=C(CC1=CCCN(Cc2ccccc2)C1=O)NO	> 10	> 10	> 10		
COc1ccc(CN2CCC=C(CCC(=O)NO)C2=O)c(OC)c1		5.06	5.2	2.67	IC50 (Histone deacetylase; read-out: IC50): 0.5 µM; GI50 (HCT-15; Homo sapiens, HCT-15): 7.98 µM; GI50 (LOX IMVI): 6.63 µM; GI50 (PC-3): 4.55 µM; GI50 (ACHN): 9.58 µM
O=C(CCCC1=CCCN(CCCCc2ccccc2)C1=O)NO	> 10	> 10	6.74		
O=C(CCC1=CCCN(CCc2ccccc2)C1=O)NO		1.9	4.27	1.62	IC50 (Histone deacetylase; read-out: IC50): 0.35 µM; GI50 (HCT-15; Homo sapiens, HCT-15): 8.16 µM; GI50 (LOX IMVI): 5.84 µM; GI50 (PC-3): 8.58 µM; GI50 (ACHN): 7.76 µM
O=C(CC1=CCCN(CCc2ccccc2)C1=O)NO	> 10	> 10	> 10		
O=C(CCCC1=CCCN(CCc2ccccc2)C1=O)NO	> 10	> 10	> 10		
O=C(CCC1=CCCN(CCCc2ccccc2)C1=O)NO	0.27	1.1	2.71	0.5	GI50 (HCT-15; Homo sapiens, HCT-15): 4.99 µM; GI50 (LOX IMVI): 3.34 µM; GI50 (PC-3): 5.04 µM; GI50 (ACHN): 1.17 µM; GI50 (NCI-H23): 3.79 µM
CN1CCC=C(CCC(=O)NO)C1=O	> 10	> 10	> 10		
O=C(CC1=CCCN(CCCCc2ccccc2)C1=O)NO	> 10	> 10	> 10		
